Test results published in ChEMBL document CHEMBL4808196, “Dual Bcl-XL /Bcl-2 inhibitors discovered from DNA-encoded libraries using a fragment pairing strategy” (Bioorg Med Chem, 2021).
The source made the active and inactive calls. The calls are words filed in the database; no cut-off is given here.

Tests used:
[1] = system: K562; experiment: Cytotoxicity against human K562 cells assessed as cell survival measured after 72 hrs by MTT assay; type: cell-based; conditions: K562, 72 h
In short: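 MTT viability assay: 10^4 cells/well seeded and held overnight at 37 C, 5% CO2 (K562 in IMDM with 10% FCS). Serially diluted compounds added for 72 h of exposure. MTT added at 0.3 mg/ml final for 4 h at 37 C. Formazan dissolved in 10% SDS/0.01 N HCl, absorbance read at 560/690 nm. EC50 from concentration–response plot.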

[2] = molecular target: Induced myeloid leukemia cell differentiation protein Mcl-1 (Homo sapiens, UniProt Q07820); experiment: Binding affinity to Mcl-1 (unknown origin) measured by surface plasmon resonance based pull down assay
In short: (§1)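 Biotinylated ligand (2800 RU) immobilised on a streptavidin SPR chip. Bcl protein in HBS-EP running buffer injected at 0.5, 0.25, 0.125 and 0.062 µM. Association 120 s, dissociation 240 s, 30 µl/min, 25 C. Surface regenerated with a 5 s pulse of 10 mM NaOH. KD estimated by kinetic fitting.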

[3] = molecular target: T1, Bcl-2-like protein 1 (Homo sapiens, UniProt Q07817); experiment: Binding affinity to Bcl-XL (unknown origin) using Bim peptide by surface plasmon resonance-based competition assay
In short: (§2)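 SPR competition on a streptavidin chip carrying 2800 RU biotinylated ligand. Flowed 0.5 µM Bcl-XL alone or premixed with 1.0 µM native BH3 peptide: Bim 26mer or Puma 25mer. Binding responses compared.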

[4] = molecular target: T1, Bcl-2-like protein 1; experiment: Competitive binding affinity to Bcl-XL (unknown origin) using ABT-199 by western blot based pull down assay
[5] = molecular target: T1, Bcl-2-like protein 1; experiment: Binding affinity to Bcl-xl (unknown origin) measured by surface plasmon resonance based pull down assay; in short: as §1
[6] = molecular target: Apoptosis regulator Bcl-2 (Homo sapiens, UniProt P10415); experiment: Binding affinity to Bcl-2 (unknown origin) measured by surface plasmon resonance based […]; in short: as §1
[7] = molecular target: T1, Bcl-2-like protein 1; experiment: Binding affinity to recombinant Bcl-XL (unknown origin) premixed with human HeLa cell lysate incubated for 1 hr by SDS PAGE Western blot based pull down assay; type: subcellular
In short: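 Streptavidin magnetic beads loaded with 100 µM biotinylated compound in PBS-T for 30 min, washed, then equilibrated in HBS-EP. His-tagged recombinant Bcl-XL (0.2 µM) spiked into 10 µg HeLa lysate and incubated with beads for 1 h with rotation. Three washes, heat elution in SDS buffer (95 C, 5 min), SDS-PAGE, anti-His western blot.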

[8] = molecular target: T1, Bcl-2-like protein 1; experiment: Binding affinity to Bcl-XL (unknown origin) using puma peptide by surface plasmon resonance-based competition assay; conditions: dose 1.0 µM; in short: as §2

T1 sequence (Q07817 whole entry): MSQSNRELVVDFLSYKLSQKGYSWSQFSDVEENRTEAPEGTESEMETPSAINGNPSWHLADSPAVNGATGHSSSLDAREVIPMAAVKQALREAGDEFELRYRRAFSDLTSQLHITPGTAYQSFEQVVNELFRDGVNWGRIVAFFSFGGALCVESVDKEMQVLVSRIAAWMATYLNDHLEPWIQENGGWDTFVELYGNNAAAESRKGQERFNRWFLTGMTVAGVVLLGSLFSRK
Chain of Induced myeloid leukemia cell differentiation protein Mcl-1 (Q07820 whole entry): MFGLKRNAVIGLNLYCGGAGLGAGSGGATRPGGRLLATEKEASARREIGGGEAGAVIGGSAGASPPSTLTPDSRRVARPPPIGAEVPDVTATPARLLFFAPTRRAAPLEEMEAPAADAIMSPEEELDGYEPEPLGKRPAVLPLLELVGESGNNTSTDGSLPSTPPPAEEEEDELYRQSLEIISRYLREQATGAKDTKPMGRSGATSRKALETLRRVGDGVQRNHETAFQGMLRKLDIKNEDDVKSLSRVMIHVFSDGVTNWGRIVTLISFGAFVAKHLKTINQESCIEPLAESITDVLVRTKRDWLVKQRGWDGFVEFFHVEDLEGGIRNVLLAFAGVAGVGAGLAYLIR
Chain of Apoptosis regulator Bcl-2 (P10415 whole entry): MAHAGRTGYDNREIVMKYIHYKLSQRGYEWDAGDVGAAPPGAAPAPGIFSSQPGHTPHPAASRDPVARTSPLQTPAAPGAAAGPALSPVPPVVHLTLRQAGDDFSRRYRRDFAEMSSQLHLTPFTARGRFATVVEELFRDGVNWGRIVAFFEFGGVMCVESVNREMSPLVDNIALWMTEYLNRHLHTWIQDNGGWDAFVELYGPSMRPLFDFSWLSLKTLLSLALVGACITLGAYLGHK

| Kd [2] | Activity [3] | Activity [4] | Kd [5] | Kd [6] | Activity [7] | Activity [8] | Structure (SMILES) | EC50 [1] |
| --- | --- | --- | --- | --- | --- | --- | --- | --- |
|  |  |  |  |  |  |  | CC1(C)CCC(CN2CCN(c3ccc(C(=O)NS(=O)(=O)c4ccc(NCC5CCOCC5)c([N+](=O)[O-])c4)c(Oc4cnc5[nH]ccc5c4)c3)CC2)=C(c2ccc(Cl)cc2)C1 [VENETOCLAX] | 2100 nM |
| 1240 nM | Active | Active | 96 nM | 21 nM | Active | Active | CC(C)C(NC1=NS(=O)(=O)c2ccccc21)C(=O)NCC(NC(=O)C1(NC(=O)COc2ccccc2-c2n[nH]c3ccc(Cl)cc23)CC1)C(=O)NC(=O)CCCCC[C@@H]1SC[C@@H]2NC(=O)N[C@@H]21 (some centres undefined) | 1720 nM |
